From PMC9732819 (ACS Chemical Neuroscience, 2022)

Columns and labels:
[1] = test system: potassium channel; settings: read-out: in vitro IC50; electrophysiology; cited from earlier work
[2] = test system: voltage-gated K^+ channels; assay: Guo graphical comparison of regional VT between tracers in nonhuman primates; format: in vivo, rhesus macaques; settings: for slope of VT correlation plot (Guo method; in vivo affinity ratio): both monkeys combined
In short: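 Per animal, regional VT of the test tracer (mean of two baseline scans) was regressed against regional VT of each reference 4-aminopyridine tracer. Linearity indicated a shared target, the y-intercept sign indicated relative signal-to-noise, and the slope with measured plasma-free fractions gave the in vivo affinity ratio. Pearson r was used, with Fisher-transformation t-distribution p-values for the regression and intercept.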

[3] = test system: voltage-gated K^+ channels; assay: PET imaging and ex vivo γ counting of brain and blood in healthy rats; design: species or system Sprague Dawley rats
In short: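 Six–eight-week-old male and female Sprague Dawley rats received ~14.8 MBq tracer by tail vein, alone or with 5 mg/kg cold test compound (5–10 mg/kg in the ex vivo legend), in saline containing ≤10% […]. Rats underwent 60 min PET/CT under 2% isoflurane. Blood (cardiac puncture) and brain were then collected, weighed and γ-counted to give SUV ratios. Imaging used 4 rats; γ-counting used 15. Data are mean ± SD.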

[4] = test system: voltage-gated K^+ channels; assay: dynamic brain PET imaging and pharmacokinetic modeling in nonhuman primates; format: in vivo, rhesus macaques
In short: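 Two male rhesus macaques (10 and 14 years; one with a prior craniotomy injury) each had two baseline scans. Tracer (291.5–330.1 MBq; 90.3–247.5 GBq/μmol) was infused over 3 min into the saphenous vein, followed by a saline flush, with 180 min list-mode PET/CT under isoflurane. Ten regional TACs were taken in MRI-template space. 1T and 2T models with metabolite-corrected input gave K1 and VT (AIC comparison), with Logan and MA1 also tested.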

[5] = arterial blood and radiometabolite analysis in nonhuman primates; format: in vivo, rhesus macaques
In short: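 Rhesus macaques were sedated with ketamine/xylazine IM and kept on isoflurane. Arterial blood was sampled manually via a posterior tibial catheter throughout PET to measure whole-blood and plasma radioactivity. Plasma from 3–120 min was filtered through a 10K filter (21 000 rcf, 8 °C, 15 min) and run on C18 radioHPLC in pH 12 phosphate/NaOH:MeCN 96:4 to obtain the parent fraction. Plasma-free fraction was measured in triplicate.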

| increase of whole brain to blood SUVR, coinjection group vs baseline group ([3]; 60 min, p = 0.017) [%] | time of peak radioactivity in the brain ([3]; PET brain time-activity curve) [min] | whole brain SUV ([4]; monkey brain, 3 min) | K1 (rate constant for transfer from plasma to brain tissue) ([4]; monkey whole brain, 1T2k1v model) [mL/min/cc] | total volume of distribution (VT) ([4]; striatum, monkey 1, 1T2k1v) [mL/cc] | total volume of distribution (VT) ([4]; striatum, monkey 2, 1T2k1v) [mL/cc] | total volume of distribution (VT) ([4]; white matter, monkey 1, 1T2k1v) [mL/cc] | total volume of distribution (VT) ([4]; white matter, monkey 2, 1T2k1v) [mL/cc] | fraction unbound ([5]; male, rhesus monkey, arterial plasma) | time for WB to PL ratio to reach a plateau ([5]; monkey arterial blood) [min] | activity attributable to parent tracer in plasma (radioHPLC) ([5]; monkey arterial plasma, after 90 min) [%] | WB to PL radioactivity concentration ratio ([5]; monkey, 1 min postinjection, across all studies) | Compound | IC50 [1] [µM] | slope of VT correlation plot (Guo method; in vivo affinity ratio) ([2]; vs [^11C]3MeO4AP, p < 0.0001) | intercept of Guo plot (relative specific binding) ([2]; vs [^11C]3MeO4AP, p = 0.31) | slope of VT correlation plot (Guo method; in vivo affinity ratio) ([2]; vs [^18F]3F4AP, p = 0.0001) | intercept of Guo plot (relative specific binding) ([2]; vs [^18F]3F4AP, p = 0.91) | visibility of minor focal brain lesion on PET images ([4]; monkey 2 (M2), craniotomy site) |
| --- | --- | --- | --- | --- | --- | --- | --- | --- | --- | --- | --- | --- | --- | --- | --- | --- | --- | --- |
|  |  |  |  |  |  |  |  |  |  |  |  | Cc1cnccc1N [3Me4AP, 3-methyl-4-aminopyridine] | 40 |  |  |  |  |  |
| 43 | ≤ 3 | 0.7 | ~0.035 | 4.67 | 4.68 | 3.61 | 3.78 | 0.94 ± 0.03 | ≤ 1 | ~90 | 1.28 ± 0.01 | [11CH3]c1cnccc1N [[^11C]3Me4AP, 3-[^11C]Methyl-4-aminopyridine] |  | 0.73 | 0.67 | 1.93 | 0.10 | not visible |
